Rows were chosen to be rich in hits. Some 3.5% of all compounds tested hit in one or more screens of this group.
MrgX1 allo act: positive allosteric modulators of MrgX1, primary screen, HEK293 cells, Fluo-4 calcium flux. B-score at 10 µM. FDSS; hits give high values. Mas-related G-protein coupled receptor member X1 (Homo sapiens), Q96LB2. 0.63% of 310,000 active;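 active means plate-corrected calcium response at least 3 library SD above typical, normal starting fluorescence, not activating the receptor alone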;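 further: compound read alongside a low EC10 to EC30 dose of BAM8-22 agonist; peak minus trough fluorescence over baseline measured at the second addition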
Target sequence (Q96LB2 whole entry, looked up): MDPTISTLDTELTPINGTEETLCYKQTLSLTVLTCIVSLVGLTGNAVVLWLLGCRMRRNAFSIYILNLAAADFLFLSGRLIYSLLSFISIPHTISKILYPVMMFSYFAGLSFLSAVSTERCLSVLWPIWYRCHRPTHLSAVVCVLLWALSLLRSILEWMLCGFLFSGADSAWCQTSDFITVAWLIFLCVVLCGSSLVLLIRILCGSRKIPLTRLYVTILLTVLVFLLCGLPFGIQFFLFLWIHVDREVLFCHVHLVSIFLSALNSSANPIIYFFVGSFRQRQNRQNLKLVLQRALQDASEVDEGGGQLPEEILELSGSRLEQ
MrgX1 antagonist: antagonists of human MrgX1 receptor, primary screen, HEK293 cells, Fluo-4 calcium flux; Mas-related G-protein coupled receptor member X1 (Homo sapiens), Q96LB2; BAM8-22 antagonism; hits give low values; B-score at 10 µM; 1.3% of 310,000 active; AID 588676, 2011;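 active means calcium-response B-score plate-corrected more than 3 library SD below zero, starting fluorescence within 5 deviations, no agonist response on first addition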;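 further: peak minus trough fluorescence over baseline after final BAM8-22 challenge near maximal dose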
RGS4 pot: RGS4 potentiators or activators, primary screen, cell-based, HEK293 M3R inducible RGS4, calcium flux; carbachol calcium flux Fluo4; hits give low values; B-score at 10 µM; 0.92% of 310,000 active;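 active means B-score of the integrated calcium signal more than 4 SD below the library mean, with starting fluorescence not abnormally high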;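 further: negative B-score means reduced calcium response which marks RGS4 activation or potentiation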
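Assay system: Inducible-RGS4 HEK293 cells carrying M3 receptor | Schedule: Compound preincubation 20 min at room temperature before agonist | Signal: Kinetic calcium fluorescence imaging with Fluo4-AM dye, 2 µM | Read-out basis: B score from integrated fluorescence ratio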
RGS4 block: RGS4 inhibitors, primary screen, cell-based, HEK293 M3R inducible RGS4, calcium flux; Fluo-4 calcium flux; hits give high values; triggered by carbachol at its EC20; B-score at 10 µM; 0.45% of 310,000 active;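 active means B-score, a plate-corrected calcium signal, over three deviations above library mean, with baseline fluorescence within five deviations of library mean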;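 further: RGS4 expression induced by doxycycline in cells with stable M3 receptor; B-score is computed from the integrated fluorescence ratio over baseline after carbachol; higher B-score means a larger calcium signal and so more RGS4 inhibition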
Target sequence (P49798 whole entry, looked up): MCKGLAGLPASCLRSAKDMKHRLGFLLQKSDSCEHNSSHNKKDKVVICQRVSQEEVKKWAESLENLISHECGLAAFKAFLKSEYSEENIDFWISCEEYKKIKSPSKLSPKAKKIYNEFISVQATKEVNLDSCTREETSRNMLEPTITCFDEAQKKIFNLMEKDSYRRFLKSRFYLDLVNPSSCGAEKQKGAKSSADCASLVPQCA
MrgX1 ag: agonists of human MrgX1 receptor, primary screen, HEK293 cells, Fluo-4 calcium flux. 0.44% of 310,000 active. Mas-related G-protein coupled receptor member X1 (Homo sapiens), Q96LB2. B-score at 10 µM. Fluo-4 calcium fluorescence, agonist mode; hits give high values;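 active means calcium response B-score plate-corrected fluorescence ratio at least 3 library SD, with starting fluorescence B-score inside 5 SD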
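Test system: HEK293 cells stably expressing human MrgX1 receptor; Input: fifteen thousand cells per well; Dosing: compound delivered in addition one of three; Schedule: overnight seeding, then 1 h dark dye loading; Technique: Fluo-4 NW calcium fluorescence; Measure: B-scored fluorescence response ratio; Controls: positive and negative controls per plate.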
RGS4 activ val: reduced carbachol calcium response, RGS4-induced M3R cells, confirmation, RGS4 activator project, cell-based, HEK293 M3R/RGS4 inducible, calcium flux, duplicate. 89% of 1,100 active. inhibition, % at 10 µM. carbachol calcium flux Fluo4. shares compounds with RGS4 pot;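 active means inhibition above 3 SD of the buffer control wells, cut at about 41% in these data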;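 further: signal is the integrated peak-minus-minimum Fluo4 fluorescence over baseline ratio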
RGS4 act ctr: counter-screen for RGS4 activators: effect in non-induced cells; shares compounds with RGS4 pot; HEK293 M3R non-induced RGS4, Fluo4 calcium flux; after carbachol challenge at its EC90; inhibition, % at 10 µM; 82% of 1,100 active; AID 602283;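 active means inhibition exceeding 3 SD of buffer-only control wells, cut at about 26% in these data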;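 further: percent drop in integrated peak-minus-baseline over baseline Fluo4 ratio after carbachol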
Active calls of the source: *; i = inactive; . = no result given.

SMILES | MrgX1 allo act | MrgX1 antagonist | RGS4 pot | RGS4 block | MrgX1 ag | RGS4 activ val | RGS4 act ctr
CC1(C)CC(=O)C2=C(C1)N(c1ccc(Cl)cc1)C(=O)C2(O)C(F)(F)F (centres undefined) | i | i | -14* | i | i | 79* | 27*
COC(=O)c1ccc(CNC(=O)Cn2nnnc2CN(C)C(C)C)cc1 | i | i | i | i | i | . | .
CC(=O)c1sc(NC(=O)Cc2c(F)cccc2Cl)nc1C | i | i | i | i | i | . | .
Cc1cc2ncn(C(=O)c3c(-c4ccccc4Cl)noc3C)c2cc1C | i | i | -11* | i | i | 94* | 79*
CC1CCN(CCCOc2ccc(OCc3ccccc3)cc2)CC1 | i | i | -10* | i | i | 92* | 78*
CCN(CC(=O)Nc1cccc(S(=O)(=O)N2CCOCC2)c1)Cc1ccccc1 | i | i | i | i | i | . | .
COc1cccc(CNC(=O)c2cccc(S(=O)(=O)N3CCN(C)CC3)c2)c1 | i | i | i | i | i | . | .
COc1ccc(NS(=O)(=O)c2ccc3c(c2)NC(=O)C(C)S3)cc1 (centres undefined) | i | i | i | i | i | . | .
O=C(OCC(=O)N1CCc2ccccc21)c1c2c(nc3ccccc13)CCCC2 | i | i | -9.1* | i | i | 80* | 84*
CCNc1nc(OC)nc(N(OC)S(=O)(=O)c2ccc(C)cc2)n1 | i | i | i | i | i | . | .
COc1ccc(CCN(C)C(=O)c2cc(-c3ccccc3)nc3ccc(C)cc23)cc1OC | i | i | i | i | i | . | .
O=C(CCSCc1ccccc1F)NCc1ccc(F)cc1 | i | i | i | i | i | . | .
CCn1ncc(CN2CCCC(C(=O)c3cccc(OC(C)C)c3)C2)c1C (centres undefined) | i | i | -10* | i | i | 84* | 38*
Cc1ccc(-n2nnnc2-c2cccc(C)c2)cc1 | i | i | i | i | i | . | .
O=C(NCCN1CCOCC1)N1c2ccccc2Sc2ccccc21 | i | i | -11* | i | i | 83* | 54*
CC(C)(C)NC(=O)COC(=O)c1c2c(nc3ccccc13)CCC2 | i | i | -9.6* | i | i | 44* | 0
O=C1NN(c2ccc(F)cc2)C(=O)/C1=C\c1cnn(-c2ccccc2)c1 | i | i | i | i | i | . | .
O=C1c2cccc3c([N+](=O)[O-])ccc(c23)C(=O)N1c1ccc(Cl)cn1 | i | i | i | i | i | . | .
CCOC(=O)c1c(NC(C)=O)sc2c(OCC(O)CNC(C)(C)C)c(Br)ccc12 (centres undefined) | i | i | -10* | i | i | 94* | 94*
Cc1ccc(-n2nc(C)cc2Nc2ncc(Cl)cc2Cl)cc1 | i | i | -8.7* | i | i | 92* | 74*
Cc1onc(-c2c(F)cccc2Cl)c1C(=O)N1C=CC(C(F)(F)F)=NCC1 | i | i | i | i | i | . | .
COc1ccc2c(c1)OC[C@H]1[C@H]2N2C(=O)c3cc(OC)c(OC)cc3NC(=O)[C@@]2(C)[C@H]1c1ccccc1 | i | i | . | . | i | . | .
COc1ccc(N2C(=O)CSC2c2cccc(OC)c2OC)cc1 (centres undefined) | i | i | -11* | i | i | 86* | 46*
Cc1ccc(NC(=O)Cn2nnc(-c3ccccc3NC(=O)c3cccs3)n2)cc1 | i | i | i | i | i | . | .
Cc1ccc(NC(=O)c2cc(C(C)(C)C)nn2Cc2ccccc2)cc1 | i | i | -7.6* | i | i | 95* | 82*
SMILES | MrgX1 allo act | MrgX1 antagonist | RGS4 pot | RGS4 block | MrgX1 ag | RGS4 activ val | RGS4 act ctr
COC(=O)c1c(-c2cccc3ccccc23)csc1NC(=O)Cc1ccc(OC)c(OC)c1 | i | i | i | i | i | . | .
CCN(CC)S(=O)(=O)c1cc(NC(=O)C(C)N2CCN(c3ccccn3)CC2)ccc1C (centres undefined) | i | i | -9.1* | i | i | 64* | 0
CC(NC(=O)c1ccco1)c1nc(-c2ccccc2)no1 (centres undefined) | i | i | i | i | i | . | .
COc1cccc(Cc2n[nH]c(=S)n2Cc2ccco2)c1 | i | i | -10* | i | i | 60* | 84*
CC(=C/c1ccco1)/C=N/NC(=O)CSc1nnc(SCc2ccc(C)cc2)s1 | i | i | i | i | i | . | .
Cc1nn(-c2ccc(N3CCCCC3)nn2)c(C)c1CCC(=O)Nc1ccc(F)c(F)c1 | i | i | -8.5* | i | i | 64* | 49*
COc1cccc(C(=O)N2CCC(N3CC(C)OC(C)C3)CC2)c1 (centres undefined) | i | i | i | i | i | . | .
Cc1ccccc1CC1(CO)CCCN(C(=O)c2ccc3ncccc3c2)C1 (centres undefined) | i | i | -10* | i | i | 62* | 84*
CCOCCN1CCN(c2c(CC)c(C)nc3cc(-c4cc(OC)cc(OC)c4)nn23)CC1 | i | i | -7.7* | i | i | 58* | 31*
O=C(NCCc1ccc(F)cc1)c1cccc(NC(=O)c2ccccc2)c1 | i | i | -7.7* | i | i | 56* | 0
c1ccc(C(c2ccccc2)c2noc(CN3CCN(CC4CC4)CC3)n2)cc1 | i | i | -8* | i | i | 93* | 78*
Cc1nn(-c2ccccc2)c(C)c1NC(=O)COC(=O)c1ccc(O)cc1O | i | i | -10* | i | i | 52* | 0
Cc1cc(C)cc(NC(=S)N2CCC(NC(=O)c3ccco3)CC2)c1 | i | i | i | i | i | . | .
CC(C)CNCC(=O)N1c2ccccc2Sc2ccccc21 | i | i | -8* | i | i | 86* | 50*
NC(=O)C1CCN(CC(O)COc2ccc(-c3ccccc3)cc2)CC1 (centres undefined) | i | i | i | i | i | . | .

Compound activity (PubChem)
